ChEMBL document CHEMBL1143979, “1-, 3- and 8-substituted-9-deazaxanthines as potent and selective antagonists at the human A2B adenosine receptor” (Bioorg Med Chem, 2008)

Tests used:
Adenosine receptor A2a [1] = target: T1, Adenosine receptor A2a (Homo sapiens, UniProt P29274); experiment: Displacement of [3H]ZM-241385 from human adenosine A2A receptor expressed in CHO cells; assay type: cell-based
Method in brief: (§1)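 Competition binding at cloned human receptors: [3H]DPCPX for A1 and A2B, [3H]ZM241385 for A2A, [3H]NECA for A3. Screening compounds are reported as % radioligand displacement at one concentration. SEM below 10%.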

Adenosine receptor A2b = target: T2, Adenosine receptor A2b (Homo sapiens, UniProt P29275); experiment: Displacement of [3H]DPCPX from human adenosine A2B receptor expressed in HEK293 cells; assay type: cell-based
T2 sequence (P29275 whole entry): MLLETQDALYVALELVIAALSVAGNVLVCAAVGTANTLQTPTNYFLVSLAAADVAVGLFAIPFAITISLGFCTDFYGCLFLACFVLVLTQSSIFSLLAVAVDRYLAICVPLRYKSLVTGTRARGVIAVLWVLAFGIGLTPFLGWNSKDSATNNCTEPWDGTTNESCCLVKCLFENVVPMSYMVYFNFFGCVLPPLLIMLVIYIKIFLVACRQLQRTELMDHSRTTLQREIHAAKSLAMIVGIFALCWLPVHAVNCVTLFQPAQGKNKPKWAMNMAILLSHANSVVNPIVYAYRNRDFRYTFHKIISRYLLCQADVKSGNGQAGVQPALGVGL

Homo sapiens [2] = organism: Homo sapiens; experiment: Selectivity index, ratio for human adenosine A2A receptor to human adenosine A2B receptor
[3] = target: T3, Adenosine receptor A1 (Homo sapiens) (UniProt P30542); experiment: Displacement of [3H]DPCPX from human adenosine A1 receptor expressed in CHO cells at 1 uM; assay type: cell-based; method in brief: as §1
T3 sequence (whole entry): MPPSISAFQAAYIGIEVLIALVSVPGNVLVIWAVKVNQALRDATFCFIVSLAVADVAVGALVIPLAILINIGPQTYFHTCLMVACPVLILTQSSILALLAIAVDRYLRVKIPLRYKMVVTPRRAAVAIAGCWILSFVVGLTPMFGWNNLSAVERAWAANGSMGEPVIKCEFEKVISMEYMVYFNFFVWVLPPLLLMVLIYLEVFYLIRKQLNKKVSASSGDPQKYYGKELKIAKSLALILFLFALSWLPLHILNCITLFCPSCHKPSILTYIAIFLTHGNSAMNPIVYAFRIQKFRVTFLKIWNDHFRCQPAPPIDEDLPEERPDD

[4] = target: T4, Adenosine receptor A3 (Homo sapiens) (UniProt P0DMS8); experiment: Displacement of [3H]NECA from human adenosine A3 receptor expressed in CHO cells at 1 uM; assay type: cell-based; method in brief: as §1
T4 sequence (whole entry): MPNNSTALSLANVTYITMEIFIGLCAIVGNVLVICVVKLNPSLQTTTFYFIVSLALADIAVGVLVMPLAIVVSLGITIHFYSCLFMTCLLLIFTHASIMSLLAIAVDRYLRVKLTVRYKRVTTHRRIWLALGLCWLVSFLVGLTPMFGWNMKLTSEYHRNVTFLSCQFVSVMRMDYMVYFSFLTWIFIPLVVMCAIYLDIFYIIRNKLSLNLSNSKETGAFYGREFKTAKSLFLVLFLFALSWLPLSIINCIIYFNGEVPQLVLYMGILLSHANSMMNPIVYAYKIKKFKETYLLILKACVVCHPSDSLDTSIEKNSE

Homo sapiens [5] = organism: Homo sapiens; experiment: Selectivity index, ratio for human adenosine A3 receptor to human adenosine A2B receptor
Homo sapiens [6] = organism: Homo sapiens; experiment: Selectivity index, ratio for human adenosine A1 receptor to human adenosine A2B receptor
Adenosine receptor A1 = target: T5, Adenosine receptor A1 (Homo sapiens, UniProt P30542); experiment: Displacement of [3H]DPCPX from human adenosine A1 receptor expressed in CHO cells; assay type: cell-based; method in brief: as §1
T5 sequence (P30542 whole entry): T3 sequence (whole entry)

[7] = Antagonist activity at adenosine A2B receptor in guinea pig thoracic aorta smooth muscle; assay type: functional, tissue-based, Cavia porcellus
Method in brief: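 Isolated guinea pig thoracic aorta smooth muscle (A2B). Cumulative NECA concentration–response curves were run without and with antagonist. Antagonism is read as a parallel rightward shift with no loss of maximum, and reported as pA2.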

Adenosine receptor A2a [8] = target: Adenosine receptor A2a (Rattus norvegicus, UniProt P30543); experiment: Antagonist activity at adenosine A2A receptor in Sprague-Dawley rat aorta smooth muscle; assay type: functional, tissue-based; settings: read-out: pA2 (converted)
Adenosine receptor A2a (Rattus norvegicus, UniProt P30543), sequence (P30543 whole entry): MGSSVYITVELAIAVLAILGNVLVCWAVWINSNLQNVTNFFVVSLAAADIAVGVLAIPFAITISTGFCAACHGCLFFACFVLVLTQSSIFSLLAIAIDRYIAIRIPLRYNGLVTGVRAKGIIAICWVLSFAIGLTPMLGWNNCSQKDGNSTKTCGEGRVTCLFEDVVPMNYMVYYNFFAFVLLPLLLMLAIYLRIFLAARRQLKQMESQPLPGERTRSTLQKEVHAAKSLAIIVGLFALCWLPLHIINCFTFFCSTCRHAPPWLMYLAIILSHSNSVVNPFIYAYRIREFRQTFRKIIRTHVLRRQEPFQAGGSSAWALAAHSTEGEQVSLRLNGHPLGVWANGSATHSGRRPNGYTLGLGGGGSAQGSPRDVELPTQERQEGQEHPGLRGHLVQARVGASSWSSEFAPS
Method in brief: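 Isolated aorta from male Sprague–Dawley rats (200–250 g) for A2A receptors. Cumulative NECA agonist concentration–response curves were run without and with antagonist, and antagonist potency is given as pA2.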

Adenosine receptor A2a [9] = target: T1, Adenosine receptor A2a; experiment: Antagonist activity at human adenosine A2A receptor expressed in CHO cells by cAMP assay; assay type: functional, cell-based
Method in brief: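 cAMP assay in CHO cells transfected with human A2A receptor. Cumulative NECA concentration–response curves were run alone and with antagonist, and potency is expressed as pA2.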

[10] = target: T6, Adenosine receptor A2b (Homo sapiens) (UniProt P29275); experiment: Antagonist activity at human adenosine A2B receptor expressed in HEK293 cells by cAMP assay; assay type: functional, cell-based
T6 sequence (whole entry): T2 sequence (P29275 whole entry)
Method in brief: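 cAMP assay in HEK-293 cells with endogenous human A2B receptor expression. NECA cumulative concentration–response curves were run in the absence and presence of antagonist, and the parallel rightward shift gives pA2.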

Adenosine receptor A3 = target: T7, Adenosine receptor A3 (Homo sapiens, UniProt P0DMS8); experiment: Displacement of [3H]NECA from human adenosine A3 receptor expressed in CHO cells; assay type: cell-based; method in brief: as §1
T7 sequence (P0DMS8 whole entry): T4 sequence (whole entry)

T1 sequence (P29274 whole entry): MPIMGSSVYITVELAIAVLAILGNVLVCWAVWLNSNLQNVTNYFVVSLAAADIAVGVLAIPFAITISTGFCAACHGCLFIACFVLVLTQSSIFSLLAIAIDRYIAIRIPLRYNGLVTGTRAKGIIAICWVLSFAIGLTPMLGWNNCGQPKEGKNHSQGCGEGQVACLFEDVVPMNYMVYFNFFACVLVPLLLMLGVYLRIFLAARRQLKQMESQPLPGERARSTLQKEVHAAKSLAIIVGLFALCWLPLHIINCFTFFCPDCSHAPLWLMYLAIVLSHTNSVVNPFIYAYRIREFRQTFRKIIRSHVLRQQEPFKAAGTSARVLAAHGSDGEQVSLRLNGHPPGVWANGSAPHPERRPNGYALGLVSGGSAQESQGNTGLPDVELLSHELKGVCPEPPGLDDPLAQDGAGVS

Compound `Cn1c(=O)c2[nH]c(-c3ccc(OC(C)(C)C(=O)N4CCN(c5nc6cc(Cl)ccc6s5)CC4)cc3)cc2n(C)c1=O` has a Ki (Adenosine receptor A2a [1]) of 10 µM, a Ki (Adenosine receptor A2b; read-out: Ki) of 0.011 µM and a Ratio (Homo sapiens [2]) of 912. For the same compound, the Activity [3] was 8%, the Activity [4] was 18% and the Ratio (Homo sapiens [5]) was greater than 100. It also gave a Ratio (Homo sapiens [6]) greater than 100.
`CCCn1c(=O)n(C)c(=O)c2[nH]c(-c3ccc(OCC(=O)N4CCC(c5ccccc5)(c5ccccc5)CC4)cc3)cc21` gave a Ki (Adenosine receptor A1) of 0.676 µM, a Ki (Adenosine receptor A2a [1]) of 3.55 µM and a Ki (Adenosine receptor A2b; read-out: Ki) of 0.0055 µM. The Ki (Adenosine receptor A2b; read-out: Log Ki (converted)) was 0.00562 µM, the Ratio (Homo sapiens [2]) was 630 and the Activity [4] was 4%. For the same compound, the pA2 [7] was 8, the Kb (Adenosine receptor A2a [8]) was 7.94 µM and the Activity (Adenosine receptor A2a [9]) was “Dose-dependent effect”. For the same compound, the Activity [10] was “Dose-dependent effect”, the Ratio (Homo sapiens [5]) was greater than 180 and the Ratio (Homo sapiens [6]) was 120.
Compound `CCCn1c(=O)n(C)c(=O)c2[nH]c(-c3ccc(OCC(=O)N4CCN(c5ccc(C(F)(F)F)cc5)CC4)cc3)cc21` has a Ki (Adenosine receptor A1) of 0.0891 µM, a Ki (Adenosine receptor A2a [1]) of 0.324 µM and a Ki (Adenosine receptor A2b; read-out: Ki) of 0.002 µM. It also gave a Ki (Adenosine receptor A3) of 2.24 µM, a Ratio (Homo sapiens [2]) of 158 and a Ratio (Homo sapiens [5]) of 3090. It also gave a Ratio (Homo sapiens [6]) of 44.
